High-throughput results as filed in PubChem BioAssay.
Most compounds without a hit are left out; they make up all but 2.9% or so of the library.
Tn7 DDE FP: disrupts Tn7 cyclic peptide binding to fibrin D-Dimer-E complex; P02675; FP displacement of FITC-Tn7 peptide from fibrin DD(E); 0% = median of compound wells per plate; inhibition, % at 8.3 µM; actives 0.13% (n = 370,000);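 active = inhibition above the mean of compounds falling within the control limits plus 3 SD of them, cut at about 14% in these data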;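 note: 0% = plate median of compound wells and 100% = 10 µM Aha-Tn7 peptide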
Target sequence (P02675 whole entry, looked up): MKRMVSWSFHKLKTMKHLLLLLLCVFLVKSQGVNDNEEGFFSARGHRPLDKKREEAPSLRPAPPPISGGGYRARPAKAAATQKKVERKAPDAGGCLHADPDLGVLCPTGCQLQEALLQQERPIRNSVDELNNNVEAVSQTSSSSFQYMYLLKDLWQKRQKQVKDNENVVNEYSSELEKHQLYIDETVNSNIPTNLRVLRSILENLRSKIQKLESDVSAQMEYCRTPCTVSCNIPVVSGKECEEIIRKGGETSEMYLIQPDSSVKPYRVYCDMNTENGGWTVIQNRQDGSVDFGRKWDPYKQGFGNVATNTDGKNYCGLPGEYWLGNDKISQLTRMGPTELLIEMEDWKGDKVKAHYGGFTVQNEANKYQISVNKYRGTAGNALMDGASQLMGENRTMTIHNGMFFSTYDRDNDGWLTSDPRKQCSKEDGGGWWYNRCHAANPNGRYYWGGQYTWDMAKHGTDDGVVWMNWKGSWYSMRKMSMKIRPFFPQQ
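Assay system: human fibrin DD(E) protein / Input: 2 µM fibrin DD(E) / Benchmarks: high control of 10 µM Aha-Tn7 peptide / Measured by: fluorescence polarization of the labelled Tn7 tracer / Medium: Tris buffer with calcium and detergent, pH 7.8 / Timing: 10 min compound pre-incubation, 3 h probe incubation at room temperature / Repeats: one replicate per compound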
CRFR2-BP ag: agonists of human CRF-binding protein/CRF-R2 receptor complex | AID 588473 | actives 0.46% (n = 350,000) | activation, % at 13.2 µM | HEK293 CRF-R2/CRF-BP, calcium dye fluorescence (FLIPR); percent of saturating CRF peptide response;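 active = activation of at least 50%, plus an integration ratio under a set limit after plate pattern correction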;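 note: plate controls were neutral control wells without compound for no effect and CRF at EC100 for full effect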
proKLK7 act: activators of human kallikrein-7 zymogen | AID 652039 | P49862 | actives 0.9% (n = 370,000) | purified proKLK7, EDANS-DABCYL substrate fluorescence; 100% is mature enzyme control, 0% vehicle | activation, % at 7 µM;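 active = activation above the mean of all tested compounds plus 3 SD, computed per campaign excluding outliers beyond control limits, cut at about 13% in these data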
Target sequence (P49862 whole entry, looked up): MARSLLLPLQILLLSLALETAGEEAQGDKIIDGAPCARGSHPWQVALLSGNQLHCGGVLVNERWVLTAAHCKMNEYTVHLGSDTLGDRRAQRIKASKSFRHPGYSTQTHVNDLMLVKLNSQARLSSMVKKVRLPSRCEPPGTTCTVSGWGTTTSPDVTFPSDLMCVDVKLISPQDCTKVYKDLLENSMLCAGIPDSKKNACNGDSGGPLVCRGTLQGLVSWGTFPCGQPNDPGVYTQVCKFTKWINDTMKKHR
Tn6 DDE FP: inhibitors of Tn6 peptide binding to human fibrin DD(E) | P02675 | inhibition, % at 8.3 µM | actives 0.21% (n = 370,000) | Fibrin DD(E) TRITC-Tn6 fluorescence polarization displacement;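 active = inhibition above a per-campaign cutoff: mean of compounds within control limits plus 3 SD, cut at about 15% in these data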;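 note: 0% = median of all compound wells on the plate and 100% = blocking peptide control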
CRFR2-BP antag: CRF-BP/CRF-R2 complex antagonism; actives 0.59% (n = 350,000); inhibition, % at 11.8 µM; HEK293 CRF-R2/CRF-BP, CRF-induced calcium fluorescence;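 active = inhibition of the ligand-induced calcium signal above about 50% at the single tested concentration, limit read from the data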
NRP1-CendR mod: NRP-1/CendR interaction modulation; O14786; FAM-RPARPAR peptide binding to NRP-1, fluorescence polarization; inhibition, % at 25 µM; actives 0.85% (n = 360,000); AID 602438;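 active = inhibition or corrected inhibition above about 18%, plus a signal ratio from 0.5 to 1.5, limit read from the data, passing the limit was not always enough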
proKLK7 act conf: proKLK7 activation, confirmation | shares compounds with proKLK7 act | purified proKLK7, EDANS-DABCYL substrate fluorescence; scaled: vehicle 0, mature enzyme 100 | activation, % at 7 µM | actives 68% (n = 3,200) | AID 686949;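 active = activation, as change over the incubation, above the mean of all tested compounds plus 3 SD, cut at about 13% in these data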
EDANS-DABCYL int: fluorescence interference counter-screen for KLK7 activators; shares compounds with proKLK7 act; EDANS-DABCYL substrate fluorescence interference, no enzyme, 4 h; solvent 0%, active enzyme control 100%; activation, % at 7 µM; actives 80% (n = 3,200); AID 686952;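 active = activation above the all-compound mean plus 3 SD, ignoring values outside control-based bounds, cut at about 4.8% in these data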;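 note: value is the 4 h activation minus the activation read at time zero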
K7 EDANS ctr: EDANS fluorescence interference in dose response, no enzyme; shares compounds with proKLK7 act; EDANS-DABCYL peptide fluorescence interference; EC50, µM; actives 20% (n = 250); AID 720493;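 active = compounds that raise the fluorescence signal in this interference counterscreen, with EC50 at or below 10 µM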;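 note: intact quenched peptide substrate alone read at 355 nm excitation and 520 nm emission; signal is fluorescence gain from T0 to T4 after four hours at room temperature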
Tn7 DDE conf: confirmation of inhibitors of Tn7 binding to human fibrin DD(E). actives 5% (n = 460). inhibition, % at 8.3 µM. AID 720628. shares compounds with Tn7 DDE FP. FP displacement of TRITC-Tn7 peptide from DD(E); 0% set at plate's compound-well median;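 active = inhibition above the campaign cutoff, the mean of compounds within control limits plus 3 SD, cut at about 14% in these data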;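 note: 100% = median FP of high control wells holding Aha-Tn7 inhibitor peptide; displacers lower polarization since freed probe rises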
DDE Tn7 FP ctr: counter-screen for inhibitors of Tn7 peptide binding to fibrin DD(E); actives 3% (n = 460); TRITC-Tn7 probe displacement, fluorescence polarization; shares compounds with Tn7 DDE FP; inhibition, % at 8.3 µM; AID 720633;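 active = inhibition above the cutoff, the mean of compounds lying between the control bounds plus 3 SD of those compounds, cut at about 17% in these data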;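 note: 0% = median of compound sample wells and 100% = excess unlabeled Aha-Tn7 peptide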
* marks the source's active call; other numbers are inactive results.

How did CN1CCN(c2ccc3c(c2)S(=O)(=O)c2ccccc2C3=O)CC1 do in these assays?
Tn7 DDE FP: 3; CRFR2-BP ag: 4; proKLK7 act: 20*; Tn6 DDE FP: 4; CRFR2-BP antag: 8; NRP1-CendR mod: -6; proKLK7 act conf: 5; EDANS-DABCYL int: 4.2*

How did COc1ccc(C2CC(c3c(O)n(CCc4ccccc4)c(=O)[nH]c3=O)=NN2)cc1OC (configuration not stated) do in these assays?
Tn7 DDE FP: -6; CRFR2-BP ag: -1; proKLK7 act: 0; Tn6 DDE FP: -1; CRFR2-BP antag: 4; NRP1-CendR mod: -2

Results for COCCCn1c(N)c(C(=O)OCCOC)c2nc3ccccc3nc21 ?
Tn7 DDE FP: 2; CRFR2-BP ag: -2; proKLK7 act: 84*; Tn6 DDE FP: -1; CRFR2-BP antag: 13; NRP1-CendR mod: 13; proKLK7 act conf: 71*; EDANS-DABCYL int: 78*

Results for COc1cc2c(cc1OC)C(c1c(O)n(CCc3ccccc3)c(=S)[nH]c1=O)NCC2 (configuration not stated) ?
Tn7 DDE FP: 9; CRFR2-BP ag: 3; proKLK7 act: 95*; Tn6 DDE FP: -4; CRFR2-BP antag: -13; proKLK7 act conf: 85*; EDANS-DABCYL int: 84*

How did CCOC(=O)c1c(NS(=O)(=O)c2ccccc2)n(CCCOC)c2nc3ccccc3nc12 do in these assays?
Tn7 DDE FP: -2; CRFR2-BP ag: -5; proKLK7 act: 82*; Tn6 DDE FP: 2; CRFR2-BP antag: -3; NRP1-CendR mod: 3; proKLK7 act conf: 66*; EDANS-DABCYL int: 70*

What do the screens show for `COc1ccc(OC(=O)N(C)C[C@H]2OCc3cnnn3CCCC(=O)N([C@@H](C)CO)C[C@@H]2C)cc1`?
Tn7 DDE FP: 3; proKLK7 act: 0; Tn6 DDE FP: -8

How did COC(=O)C1CC(OC(C)=O)C(=O)[C@H]2C1(C)CC[C@H]1C(=O)OC(c3ccoc3)CC12C (some centres not stated) do in these assays?
Tn7 DDE FP: 0; proKLK7 act: 0; Tn6 DDE FP: -4

What do the screens show for `COC(=O)C12CCc3c(ccc4cc(OC)ccc34)C1=CC(=O)C2` (configuration not stated)?
Tn7 DDE FP: 2; CRFR2-BP ag: -2; proKLK7 act: 93*; Tn6 DDE FP: -1; CRFR2-BP antag: 60*; NRP1-CendR mod: 6; proKLK7 act conf: 65*; EDANS-DABCYL int: 79*

Results for CC1(O)CCC2C3CCC4=CC(=O)CCC4=C3C=CC21C (configuration not stated) ?
Tn7 DDE FP: 2; CRFR2-BP ag: 1; proKLK7 act: 14*; Tn6 DDE FP: -3; CRFR2-BP antag: -25; NRP1-CendR mod: -7; proKLK7 act conf: 13*; EDANS-DABCYL int: 23*

How did CCOC(=O)c1c(N)n(CCCOC(=O)c2ccco2)c2nc3ccccc3nc12 do in these assays?
Tn7 DDE FP: -4; CRFR2-BP ag: -2; proKLK7 act: 39*; Tn6 DDE FP: 1; CRFR2-BP antag: -12; NRP1-CendR mod: -4; proKLK7 act conf: 63*; EDANS-DABCYL int: 64*

Results for CCN1CCN(C(=O)COc2ccc3c(c2)C(=O)CC2(CCN(C(C)=O)CC2)O3)CC1 ?
Tn7 DDE FP: 6; CRFR2-BP ag: 1; proKLK7 act: 36*; Tn6 DDE FP: -9; CRFR2-BP antag: -13; NRP1-CendR mod: -4; proKLK7 act conf: 82*; EDANS-DABCYL int: 63*; K7 EDANS ctr: >70

How did CCOC(=O)c1cc2c(cn1)[nH]c1ccccc12 do in these assays?
Tn7 DDE FP: 2; CRFR2-BP ag: 0; proKLK7 act: 20*; Tn6 DDE FP: -4; CRFR2-BP antag: -35; NRP1-CendR mod: -7; proKLK7 act conf: -2; EDANS-DABCYL int: -5

What do the screens show for `CC[C@@H](CO)NC(=O)[C@@H]1C=C2c3cccc4[nH]cc(c34)C[C@H]2N(C)C1`?
Tn7 DDE FP: 16*; CRFR2-BP ag: 15; proKLK7 act: 19*; Tn6 DDE FP: 1; CRFR2-BP antag: -21; NRP1-CendR mod: 74; proKLK7 act conf: 2; EDANS-DABCYL int: 0; Tn7 DDE conf: -1; DDE Tn7 FP ctr: -1

Results for CN1C(=O)/C(=C/c2ccc(N3CCCCCC3)o2)C(=O)NC1=S ?
Tn7 DDE FP: -3; CRFR2-BP ag: 45; proKLK7 act: 0; Tn6 DDE FP: -3; CRFR2-BP antag: -34; NRP1-CendR mod: -113

Results for CSCCC(c1nnnn1-c1c(C)cccc1C)N1CCC2(CC1)C(=O)NCN2c1ccccc1 (configuration not stated) ?
Tn7 DDE FP: 5; proKLK7 act: 0; Tn6 DDE FP: 4; NRP1-CendR mod: 0

What do the screens show for `O=C(c1ccccc1)N1Cc2cc(Br)ccc2-n2nncc2C1`?
Tn7 DDE FP: 1; proKLK7 act: 1; Tn6 DDE FP: 7

How did Cc1ccc2cc(C=C(C#N)C#N)c(Cl)nc2c1 do in these assays?
Tn7 DDE FP: 15*; CRFR2-BP ag: 13; proKLK7 act: 12; Tn6 DDE FP: 2; CRFR2-BP antag: -31; NRP1-CendR mod: 4; Tn7 DDE conf: 10; DDE Tn7 FP ctr: 5

How did CC1(C)CC(=O)c2cc(OCC(=O)N3CCN(Cc4ccccc4)CC3)ccc2O1 do in these assays?
Tn7 DDE FP: 0; CRFR2-BP ag: 3; proKLK7 act: -3; Tn6 DDE FP: 3; CRFR2-BP antag: -6; NRP1-CendR mod: 2

How did CCOc1ccc(-c2cc(C)[n+](CCN3CCOCC3)c(-c3ccc(OCC)cc3)c2)cc1 do in these assays?
Tn7 DDE FP: 2; CRFR2-BP ag: 3; proKLK7 act: 25*; Tn6 DDE FP: 0; CRFR2-BP antag: -16; NRP1-CendR mod: 1; proKLK7 act conf: 29*; EDANS-DABCYL int: 28*
